Test results: PubChem BioAssay AID463073 (The Scripps Research Institute Molecular Screening Center, 2010)
In all, about 2,000 compounds went through this assay and about 10 (0.5%) were called active.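 Rule for the calls: active = inhibition above 30%; inactive = the rest.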 Many of the other results were omitted from the sample, so actives are more common in it than they were. Residues, ends and D or L forms follow the SMILES beside them. *: point of attachment. Boc = CC(C)(C)OC(=O)*

target: Protein-arginine deiminase type-4 (Homo sapiens) (UniProt Q9UM07); assay: human PAD4 inhibitors, primary screen, biochemical, fluorescence polarization (AID 463073); settings: recombinant PAD4, RFA probe fluorescence polarization; at 5 µM; stronger effect = higher value;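 note: 0% = PAD4 with DMSO and 100% = wells lacking PAD4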
Sequence (Q9UM07 whole entry, looked up): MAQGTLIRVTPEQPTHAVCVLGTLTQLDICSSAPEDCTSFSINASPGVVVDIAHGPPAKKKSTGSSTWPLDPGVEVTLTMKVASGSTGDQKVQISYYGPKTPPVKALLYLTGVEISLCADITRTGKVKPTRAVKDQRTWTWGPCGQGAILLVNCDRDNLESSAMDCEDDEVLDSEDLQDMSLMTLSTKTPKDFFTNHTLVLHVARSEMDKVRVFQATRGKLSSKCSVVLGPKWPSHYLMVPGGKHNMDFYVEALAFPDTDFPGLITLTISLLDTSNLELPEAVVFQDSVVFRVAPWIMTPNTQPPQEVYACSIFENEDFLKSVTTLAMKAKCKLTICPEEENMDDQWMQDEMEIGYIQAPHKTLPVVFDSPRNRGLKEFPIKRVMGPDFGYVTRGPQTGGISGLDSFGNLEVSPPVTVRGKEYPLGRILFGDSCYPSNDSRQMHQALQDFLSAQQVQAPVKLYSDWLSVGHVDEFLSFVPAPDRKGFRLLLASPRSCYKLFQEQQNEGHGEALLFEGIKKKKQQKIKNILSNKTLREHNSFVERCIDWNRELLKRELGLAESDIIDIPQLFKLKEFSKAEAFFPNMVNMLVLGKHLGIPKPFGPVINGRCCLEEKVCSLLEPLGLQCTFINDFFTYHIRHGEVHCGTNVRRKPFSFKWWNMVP
How it was run: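 Material: recombinant human PAD4 enzyme / Input: PAD4 at 2 µM in dispensed buffer, before additions / Medium: HEPES buffer pH 7.6 with 10 mM CaCl2 and TCEP / Incubation: 30-min PAD4–compound preincubation (25 °C), then 5-h probe labeling (37 °C) / Detection: fluorescence polarization, 598 nm emission after 525 nm excitation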

inhibition, inactive:
CSCCC(NC(=O)OC(C)(C)C)C(=O)Oc1ccc2c(=O)c(-c3ccc4c(c3)OCCO4)coc2c1 (stereo unspecified) 14.1%
C[C@]12CC[C@@H]3c4ccc(O)cc4[C@@H](O)C[C@H]3[C@@H]1CC[C@@H]2O 2.58%
CCOc1ncnc2c1[nH]c1ccccc12 1.88%
CC(C)OC(=O)c1ccc(NC(=O)c2cncc(Br)c2)cc1 3.13%
O=C(O)c1cnccn1 1.59%
CC12CCC(C(=O)NNc3ccccc3)(C(=O)C1=O)C2(C)C (stereo unspecified) -2.07%
CC1(CC(=O)Nc2ccccc2)NC(=S)N(c2ccccc2)N1 (stereo unspecified) 0.19%
COc1ccc(C(C)=O)c2c1OCCO2 6.78%
CC(=O)c1cc2c(cc1NC(=O)c1ccco1)OCCO2 -1.18%
COc1ccc(N2C(=O)C3C(C2=O)C(C(=O)c2ccccc2)N2CCCC32)cc1 (stereo unspecified) 2.54%
Cc1coc2cc3oc(=O)c(CCC(=O)O)c(C)c3cc12 1.74%
CCOC(=O)C1=C2c3ccc4ccccc4c3CC(C)(C)N2C(=O)C1=O 4.17%
CC(=O)OC1c2c(ccc3ccc(=O)oc23)OC(C)(C)C1OC(=O)CC(C)C (stereo unspecified) 3.34%
CC(=O)C1=C(O)C(=O)OC1c1ccc(C)cc1 (stereo unspecified) 3.6%
C=CCNC(=S)N1CCc2c([nH]c3ccccc23)C1C (stereo unspecified) -0.07%
CC(C)CC(NC(=O)C1CCCN1C(=O)OC(C)(C)C)C(=O)NCC(N)=O (stereo not drawn) (Boc-Pro-Leu-Gly-NH2; configuration not given here) 0.39%
CC(=O)c1c(N)nc2n(c1=O)CCCCC2 2.24%
CCOC(=O)C1=C(C)N[C@@]2(O)c3ccccc3C(=O)[C@@]12O 5.29%
Cc1ccc(C(=O)NCCNC(=O)c2ccccc2)cc1 -2.16%
CCc1ccc2oc(=O)cc(CN3CCC(C)CC3)c2c1 -1.47%
COCCOC(=O)C1=C(N)OC2=C(C(=O)CCC2)C1c1cccnc1 (stereo unspecified) 1.53%
CC(C)CC(=O)Nc1ccc2oc(-c3ccncc3)nc2c1 1.75%
CCOc1ccc(N2C(=O)CC(NCCNc3ccc([N+](=O)[O-])cn3)C2=O)cc1 (stereo unspecified) 9.78%
CC(C)OC(=O)C1C(=O)CC(C)(O)C(C(=O)OC(C)C)C1c1cccc(O)c1 (stereo unspecified) 2.73%
Cc1cccc(OCC(=O)Nc2ccc(C(=O)NCC(C)C)cc2)c1 0.21%
COc1ccc(C2=C(CN(C)C)C(c3ccccc3)c3ccccc3O2)cc1 (stereo unspecified) -1.24%
COc1ccc(-c2nc(C)c(C(C)=O)n2O)cc1OC 2.19%
CC1(C)Cc2ccccc2C(C(Cc2ccccc2)C(N)=O)=N1 (stereo unspecified) 1.19%
CC(=O)NC1C(OCCOc2ccc(Cl)cc2Cl)OC(COC(C)=O)C(OC(C)=O)C1OC(C)=O (stereo unspecified) 2.94%
C=CCNc1nc2c(c(=O)n(C)c(=O)n2C)n1CC(=C)C 2.6%
O=C(CCc1ccccc1)Nc1ccccc1C(F)(F)F -2.28%
CC(C)(C)C(=O)Nc1cccc(OC(F)(F)C(F)Cl)c1 (stereo unspecified) 3.96%
COc1ccc(-c2noc(-c3ccccc3-c3ccccc3)n2)cc1 -3.61%
CN(C)CCCNc1ncnc2c1cnn2-c1ccccc1 -1.45%
CCOC(=O)C(Cc1cc(C(C)=O)ccc1OC(C)C)C(=O)OCC 2.78%
COc1ccc(CNC(=O)c2c(O)c3cccc4c3n(c2=O)CCC4)cc1 4.58%
Cc1cc(OC(=O)CNC(=O)OC(C)(C)C)c2c(C)cc(=O)oc2c1 22.1%
Cc1ccc2c(c1)C1OCCC1C1N2C(=O)C2C(C(=O)O)C3C=CC21O3 (stereo unspecified) 6.06%
CN(C)C(=O)C12CCC(C)(c3nc4ccccc4nc31)C2(C)C (stereo unspecified) 3.6%
Cc1ccccc1-c1nn(-c2ccc(F)cc2F)cc1CNCCN(C)C -4.06%
CC(C)OC(=O)C1C2C=CC3(CN(CC4CCCO4)C(=O)C13)O2 (stereo unspecified) 3.74%
CC12CCC(C(=O)Nc3ccccc3Br)(C/C1=N\O)C2(C)C (stereo unspecified) 2.8%
COC(=O)c1ccc2c(c1)C(=O)/C(=C/c1ccc(O)cc1)O2 2.19%
COc1ccc2c(c1)C(=O)CC(c1ccccc1F)O2 (stereo unspecified) -3.92%
COc1cc(SC)ccc1C(=O)NC(C)C -4.36%
O=C1c2cccc3cccc(c23)C(=O)N1c1ccccn1 -4.66%
O=C(c1ccccc1)N1CCN(C(=O)c2ccccc2)CC1 -0.13%
COc1ccc(O)c(C(=O)/C=C/c2cc3ccccc3o2)c1 0.93%
CCCCCCCC(=O)OCC(=O)[C@@]1(O)CC[C@H]2[C@@H]3CCC4=CC(=O)CC[C@]4(C)[C@H]3[C@@H](O)C[C@@]21C 4.58%
CNS(=O)(=O)c1ccc(C)cc1 -0.67%
COc1ccc(C(CC(=O)N2CCOCC2)C(C)C)cc1 (stereo unspecified) 4.61%
